Assay results reported in ChEMBL document CHEMBL1221173, “Dynamic imaging of protease activity with fluorescently quenched activity-based probes” (Nat Chem Biol, 2005).
Active and inactive are the calls of the source. The calls are words filed in the database; no cut-off is given here.

Columns and labels:
[1] = target: Procathepsin L (Homo sapiens) (UniProt P07711); assay: Inhibition of human cathepsin L using Z-FR-AMC substrate assessed as inhibition association constant by fluorimetric assay
Outline: (§1)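 Cathepsin B or L (1 nM final) with inhibitor at 10–2,000 nM plus 10 µM substrate (Z-RR-AMC for B, Km 114 µM; Z-FR-AMC for L, Km 7.1 µM), 3.5% DMSO. AMC fluorescence (Ex 370/Em 460 nm) read continuously for 30 min. k_app from inhibition curves converted to k_ass = k_app(1+[S]/K_M).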

Cathepsin B (Bos taurus) [2] = target: Cathepsin B (Bos taurus) (UniProt P07688); assay: Inhibition of bovine cathepsin B using Z-RR-AMC substrate assessed as inhibition association constant by fluorimetric assay; outline: as §1
[3] = target: Procathepsin L (Homo sapiens) (UniProt P07711); assay: Binding affinity to human recombinant cathepsin L assessed as protein labeling at 0.1 to 10 uM after 30 mins using SDS-PAGE and Typhoon laser flatbed canning method
Outline: (§2)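 Recombinant enzyme (cathepsin B, bovine, 0.4 µg; cathepsin L, human, 0.7 µg) in pH 5.5 acetate buffer (50 mM acetate, 2 mM DTT, 5 mM MgCl₂). Optional 30 min pretreatment at 25 °C with general papain-family inhibitor JPM-OEt (25 µM), or DMSO. Probe at increasing concentrations for 30 min. Stopped with SDS sample buffer, SDS-PAGE, gel fluorescence scanned.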

Cathepsin B (Bos taurus) [4] = target: Cathepsin B (Bos taurus) (UniProt P07688); assay: Binding affinity to bovine recombinant cathepsin B assessed as protein labeling at 0.1 to 10 uM after 30 mins using SDS-PAGE and Typhoon laser flatbed canning method; outline: as §2
[5] = target: Cathepsin S (Homo sapiens) (UniProt P25774); assay: Binding affinity to recombinant cathepsin S assessed as protein labeling at 0.1 to 10 uM after 30 mins using SDS-PAGE and Typhoon laser flatbed canning method
Chain of Cathepsin S (Homo sapiens) (P25774 115-331 limits assumed): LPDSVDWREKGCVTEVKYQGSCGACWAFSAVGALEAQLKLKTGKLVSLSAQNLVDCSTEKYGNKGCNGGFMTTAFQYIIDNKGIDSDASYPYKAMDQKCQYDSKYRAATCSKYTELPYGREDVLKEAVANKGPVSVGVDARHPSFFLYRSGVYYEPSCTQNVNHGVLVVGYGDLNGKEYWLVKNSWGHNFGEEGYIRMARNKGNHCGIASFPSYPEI

[6] = target: Cathepsin B (Mus musculus) (UniProt P10605); assay: Binding affinity to cathepsin B in mouse NIH/3T3 cells assessed as protein labeling at 1 uM after 30 mins using SDS-PAGE and Typhoon laser flatbed canning method; assay type: cell-based; settings: NIH3T3
Chain of Cathepsin B (Mus musculus) (P10605 80-333 limits assumed): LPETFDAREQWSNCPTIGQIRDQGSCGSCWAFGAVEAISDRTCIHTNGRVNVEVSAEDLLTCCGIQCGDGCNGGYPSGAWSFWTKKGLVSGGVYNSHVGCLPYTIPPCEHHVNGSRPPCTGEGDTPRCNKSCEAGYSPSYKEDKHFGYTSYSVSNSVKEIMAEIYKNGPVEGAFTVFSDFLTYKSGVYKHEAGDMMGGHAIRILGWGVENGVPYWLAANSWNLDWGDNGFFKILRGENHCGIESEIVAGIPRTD
Outline: (§3)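 NIH-3T3 monolayers seeded one day before. Pretreated 1 h with JPM-OEt (50 µM) or 0.1% DMSO, then probe added to medium at pH 7.4 (final DMSO 0.2%) for the indicated times. Cells PBS-washed and lysed in SDS sample buffer, then boiled. Equal protein run on 12% SDS-PAGE, gel scanned at Ex/Em 532/580 nm.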

[7] = target: T1, Procathepsin L (Mus musculus) (UniProt P06797); assay: Binding affinity to cathepsin L in mouse NIH/3T3 cells assessed as protein labeling at 1 uM after 30 mins using SDS-PAGE and Typhoon laser flatbed canning method; assay type: cell-based; settings: NIH3T3; outline: as §3
T1 sequence (whole entry): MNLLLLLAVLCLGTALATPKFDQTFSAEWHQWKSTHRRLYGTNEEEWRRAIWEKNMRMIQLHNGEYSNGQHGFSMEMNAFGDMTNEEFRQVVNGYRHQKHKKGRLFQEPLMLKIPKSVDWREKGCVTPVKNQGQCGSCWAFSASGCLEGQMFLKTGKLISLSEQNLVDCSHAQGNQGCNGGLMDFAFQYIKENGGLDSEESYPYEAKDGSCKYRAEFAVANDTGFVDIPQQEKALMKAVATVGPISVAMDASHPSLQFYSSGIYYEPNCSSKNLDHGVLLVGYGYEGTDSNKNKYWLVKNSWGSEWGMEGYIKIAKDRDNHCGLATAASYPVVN

[8] = Cytotoxicity against mouse NIH/3T3 cells; assay type: cell-based; settings: nih3t3
[9] = target: Cathepsin B (Mus musculus) (UniProt P10605); assay: Binding affinity to cathepsin B in mouse NIH/3T3 cells monolayers assessed as protein labeling at 1 uM after 4 to 5 hrs by fluorescence microscopy; assay type: cell-based; settings: NIH3T3
Outline: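 Live NIH-3T3 cells on glass coverslips, pretreated 1 h with JPM-OEt (50 µM) or 0.1% DMSO. Probe (1 µM) added to growth medium, pH 7.4, for 4–5 h. Moved to phenol red-free medium with LysoTracker (50 nM final) for lysosome co-localization, then imaged by inverted fluorescence microscopy. Some cells first washed 3 h in medium with JPM-OEt or DMSO.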

[10] = Binding affinity to recombinant cathepsin X assessed as protein labeling at 0.1 to 10 uM after 30 mins using SDS-PAGE and Typhoon laser flatbed canning method
[11] = target: Procathepsin L (Homo sapiens) (UniProt P07711); assay: Binding affinity to cathepsin L in human MCF10A cells grown on reconstituted basement membrane exposed to 1 uM compounds assessed as protein labeling after 3 days by confocal fluorescence microscopy; settings: MCF-10A
[12] = target: Cathepsin B (Homo sapiens) (UniProt P07858); assay: Binding affinity to cathepsin B in human MCF10A cells grown on reconstituted basement membrane exposed to 1 uM compounds assessed as protein labeling after 3 days by confocal fluorescence microscopy; settings: MCF-10A
[13] = target: Cathepsin B (Homo sapiens) (UniProt P07858); assay: Binding affinity to cathepsin B in 8 day old human MCF10A cells grown on reconstituted basement membrane assessed as protein labeling exposed to 1 uM for 3 hrs followed by washing overnight with growth media by confocal fluorescence microscopy; assay type: cell-based; settings: MCF-10A
Outline: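 Day 8 three-dimensional MCF-10A cultures on reconstituted basement membrane, grown without probe. Treated with 1 µM probe for 3 h in assay medium (2% horse serum, 5 ng/ml EGF), washed overnight, then cold-methanol fixed. Immunostained overnight at 4 °C with rabbit anti-human cathepsin B, then secondary antibody and DAPI. Imaged by confocal microscopy.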

Chain of Procathepsin L (Homo sapiens) (P07711 114-333 limits assumed): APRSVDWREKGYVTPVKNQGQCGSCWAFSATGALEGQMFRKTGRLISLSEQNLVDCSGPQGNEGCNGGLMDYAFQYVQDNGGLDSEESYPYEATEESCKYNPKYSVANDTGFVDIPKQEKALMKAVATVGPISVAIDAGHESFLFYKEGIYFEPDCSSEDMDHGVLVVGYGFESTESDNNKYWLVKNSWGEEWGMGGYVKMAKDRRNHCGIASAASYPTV

Compound	INH [1] [M⁻¹ s⁻¹]	INH (Cathepsin B (Bos taurus) [2]) [M⁻¹ s⁻¹]	Activity [3]	Activity (Cathepsin B (Bos taurus) [4])	Activity [5]	Activity [6]	Activity [7]	Activity [8]	Activity [9]	Activity [10]	Activity [11]	Activity [12]	Activity [13]
COc1ccc(-c2ccc3n2[B-](F)(F)[N+]2=C(C)C(CCC(=O)NCCCCCC(=O)NCCCC[C@@H](NC(=O)[C@@H](Cc4ccccc4)NC(=O)OCc4ccccc4)C(=O)COC(=O)CNC(=O)C4CCN(S(=O)(=O)c5ccccc5-c5c6cc/c(=[N+](/C)c7ccccc7)cc-6oc6cc(Nc7ccccc7)ccc56)CC4)=C(C)C2=C3)cc1	7000	275	Active	Active	Active	inactive	Active	Non-toxic	Active	Active	Active	Active	
COc1ccc(-c2ccc3n2[B-](F)(F)[N+]2=C(C)C(CCC(=O)NCCCCCC(=O)NCCCC[C@@H](NC(=O)[C@@H](Cc4ccccc4)NC(=O)OC(C)(C)C)C(=O)COC(=O)c4c(C)cccc4C)=C(C)C2=C3)cc1	1180	212											
COc1ccc(-c2ccc3n2[B-](F)(F)[N+]2=C(C)C(CCC(=O)NCCCCCC(=O)NCCCC[C@@H](NC(=O)[C@H](N)Cc4ccccc4)C(=O)COC(=O)c4c(C)cccc4C)=C(C)C2=C3)cc1	296000	38500											
COc1ccc(-c2ccc3n2[B-](F)(F)[N+]2=C(C)C(CCC(=O)NCCCCCC(=O)NCCCC[C@@H](NC(=O)[C@@H](Cc4ccccc4)NC(=O)OCc4ccccc4)C(=O)COC(=O)c4c(C)cccc4C)=C(C)C2=C3)cc1	2580	1260	Active	Active	Active	Active	Active	Non-toxic	Active	Active	Active	Active	Active
